The record followed here is ChEMBL document CHEMBL3352761, “Synthesis, antitumor activity, and mechanism of action of benzo[b]chromeno[6,5-g][1,8]naphthyridin-7-one analogs of acronycine” (J Med Chem, 2014).

In experiment [1] the test system is L1210. The experiment is described as follows: Cytotoxicity against mouse L1210 cells after 48 hrs by MTT assay. Format: functional, cell-based. The note with it: L1210, 48 h. A general note: Tetrazolium dyes change colour on reduction, which living cells bring about.
A short description of experiment [2]: Cytotoxicity against human KB-3-1 cells after 96 hrs by MTT assay. Type of experiment: functional, cell-based. The settings on record: KB 3-1, 96 h.
Experiment [3] concerns L1210. The experiment is described as follows: Induction of cell cycle arrest in mouse L1210 cells assessed as accumulation at S phase at 5 uM incubated for 21 hrs by propidium iodide staining based flow cytometry (reference value: 32%). Format: functional.
Experiment [4] in a line: Induction of 117-bp DNA (unknown origin) alkylation incubated for 5 mins to 24 hrs by gel shift assay. In a few lines: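 117-bp pBS plasmid fragment (EcoRI/PvuII cut), 32P-labelled at EcoRI end, gel-purified. Incubated with drug (rising concentrations up to 50 μM, or fixed 50 μM for kinetics) in 1 mM Na cacodylate pH 7.0, dark, room temperature. Covalent complex seen as shifted band on native 6% PAGE in TBE, phosphorimaging; T1/2 taken as time to half-maximal shift.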
Background: In EMSA bound probe runs differently from free probe, usually more slowly.

A short description of experiment [5]: Induction of 117-bp DNA (unknown origin) alkylation assessed as incubation time required to obtain half of maximum of covalent drug/DNA complex incubated for 5 mins to 24 hrs by gel shift assay. In a few lines: (§1)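 117-bp pBS EcoRI/PvuII fragment, 32P-end-labelled at EcoRI site, gel-purified; incubated with 50 μM drug in 1 mM Na cacodylate pH 7.0, dark, room temperature, 5 min to 24 h; 6% native polyacrylamide gel in TBE pH 8.3, ~5 h at 300 V; phosphorimaging of shifted band; T1/2 = time to half-maximal gel shift from quantification plots; nd if no maximum reached.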

Experiment [6] can be described thus: Induction of 117-bp DNA (unknown origin) alkylation assessed as incubation time required to obtain maximum of covalent drug/DNA complex incubated for 5 mins to 24 hrs by gel shift assay.
The test system of experiment [7] is MC-38. Briefly: Antitumor activity against mouse C38 cells xenografted in mouse assessed as inhibition of tumor growth at 4 mg/kg, iv administered on day 12 and 24. Format: functional.
Experiment [8] can be described thus: Induction of 117-bp DNA (unknown origin) alkylation at 50 uM incubated for 24 hrs by gel shift assay. In a few lines: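 Labelled 117-bp DNA fragment incubated with drug at increasing concentrations up to 50 μM in 1 mM Na cacodylate pH 7.0, dark, room temperature, 2 or 24 h; native polyacrylamide electrophoresis; bound/free ratio quantified relative to a 50 μM reference alkylator control; scored strong, weak (no plateau by 24 h) or none.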

Experiment [9] deals with L1210. Briefly: Induction of cell cycle arrest in mouse L1210 cells assessed as accumulation at S phase at 10 uM incubated for 21 hrs by propidium iodide staining based flow cytometry (reference value: 32%). Type of experiment: functional. Background: In flow cytometry, cells or beads pass a laser one at a time.
A short description of experiment [10]: Induction of 117-bp DNA (unknown origin) alkylation assessed as incubation time required to obtain half of maximum of covalent drug/DNA complex at 50 uM incubated for 5 mins to 24 hrs by gel shift assay. In a few lines: as §1
Experiment [11] has as its system L1210. Briefly: Induction of cell cycle arrest in mouse L1210 cells assessed as accumulation at S phase at 2.5 uM incubated for 21 hrs by propidium iodide staining based flow cytometry (reference value: 32%). Format: functional.

The source made the active and inactive calls. No cut-off for these calls is given here.

A word on the IC50: it is the point on the concentration scale where inhibition reaches its midpoint. A lower IC50 goes with inhibition by little substance. Regarding `COc1cc2c(c3c1c(=O)c1cc4ccccc4nc1n3C)C=CC(C)(C)O2`, the concentration for half-maximal inhibition (IC50) in experiment [1] was found to be 11000 nM; in experiment [2], 3700 nM. Further, the outcome in [3] was inactive.
The corresponding values for `COc1c2c(cc3c1c(=O)c1cc4ccccc4nc1n3C)OC(C)(C)C=C2` are 24000 nM, 14000 nM and “inactive”.
As for `COc1cc2c(c3c1c(=O)c1cc4ccccc4nc1n3C)[C@@H](OC(C)=O)[C@@H](OC(C)=O)C(C)(C)O2`, the half-maximal inhibitory concentration (IC50) stood at 190 nM in [1] and 110 nM in experiment [2]. Also, the result in experiment [4] was Active. Besides, in [5], the T1/2 is 1 h. For the same molecule, the Tmax in experiment [6] came out at 3 h. For the same molecule, in [7], the TGI entry is “inactive”.
Take `COc1cc2c(c3c1c(=O)c1cc4ccccc4nc1n3C)[C@H](OC(C)=O)[C@H](OC(C)=O)C(C)(C)O2`: the figures for the half-maximal inhibitory concentration (IC50) in experiment [1] and in experiment [2] were 210 nM and 35 nM, respectively. Also, the outcome in experiment [4] was Active. Besides, the T1/2 in experiment [5] is 1.5 h. The Tmax in [6] came to 3 h. Besides, the TGI entry in experiment [7] was “Active”.
With `COc1cc2c(c3c1c(=O)c1cc4ccccc4nc1n3C)[C@@H](O)[C@@H](O)C(C)(C)O2` (racemic), in experiment [1], 5100 nM corresponded to half-maximal inhibition (IC50).
Regarding `COc1c2c(cc3c1c(=O)c1cc4ccccc4nc1n3C)OC(C)(C)[C@@H](O)[C@H]2O` (racemic), the concentration for half-maximal inhibition (IC50) in [1] worked out at 12500 nM; in experiment [2] it was 7000 nM.
`COc1cc2c(c3c1c(=O)c1cc4ccccc4nc1n3C)C(OC(C)=O)C(OC(C)=O)C(C)(C)O2` (racemic): the IC50 stood at 200 nM in experiment [1] and 37 nM in experiment [2]. Besides, the Activity in experiment [3] is 68%. Moreover, the outcome in [4] and in experiment [8] was Active. Besides, the inhibition in vivo at 4 mg/kg in experiment [7] (C38, 288 h, read-out: TGI) worked out at 95%.
For `COc1cc2c(c3c1c(=O)c1cc4ccccc4nc1n3C)[C@@H](OC(=O)/C=C/c1ccccc1)[C@@H](OC(=O)/C=C/c1ccccc1)C(C)(C)O2` (racemic), the half-inhibitory concentration (IC50) in experiment [1] worked out at 5000 nM; in [2], 540 nM.
In the case of `COc1ccc(/C=C/C(=O)O[C@@H]2c3c(cc(OC)c4c(=O)c5cc6ccccc6nc5n(C)c34)OC(C)(C)[C@@H]2OC(=O)/C=C/c2ccc(OC)cc2)cc1` (racemic), the half-maximal inhibitory concentration (IC50) in experiment [1] is 9600 nM; in experiment [2], 370 nM. For the same molecule, the Activity in experiment [3] turned out to be 70%. For the same molecule, in experiment [4], the result was Active.
In the case of `COc1cc2c(c3c1c(=O)c1cc4ccccc4nc1n3C)[C@@H](OC(=O)/C=C/c1ccc(C(F)(F)F)cc1)[C@@H](OC(=O)/C=C/c1ccc(C(F)(F)F)cc1)C(C)(C)O2` (racemic), the IC50 in experiment [1] is 9100 nM; in experiment [2], 420 nM. Also, in experiment [4], the outcome was Active. The Activity in experiment [9] came out at 60%.
As to `COc1cc2c(c3c1c(=O)c1cc4ccccc4nc1n3C)[C@@H](O)[C@@H](OC(=O)/C=C/c1ccccc1)C(C)(C)O2` (racemic), the concentration for half-maximal inhibition (IC50) in experiment [1] amounted to 110 nM; in experiment [2] it was 30 nM. Besides, the result in experiment [4] was Active. Besides, the Activity in experiment [9] is recorded as 66%. Besides, the T1/2 in experiment [5] was 0.75 h. The Tmax in experiment [6] was 3 h.
For `COc1ccc(/C=C/C(=O)O[C@@H]2[C@H](O)c3c(cc(OC)c4c(=O)c5cc6ccccc6nc5n(C)c34)OC2(C)C)cc1` (racemic), the 50% inhibitory concentration (IC50) in experiment [1] worked out at 290 nM; in experiment [2], 23 nM. The Activity in experiment [3] worked out at 76%. Also, the result in experiment [4] was Active.
For `COc1cc2c(c3c1c(=O)c1cc4ccccc4nc1n3C)[C@@H](O)[C@@H](OC(=O)/C=C/c1ccc(C(F)(F)F)cc1)C(C)(C)O2` (racemic), the figures for the IC50 in experiment [1] and in experiment [2] were 90 nM and 13 nM, respectively. The Activity in experiment [3] is 69%. In addition, the outcome in experiment [4] was Active. In addition, the T1/2 in experiment [5] and in experiment [10] was 2 h in each case. In [6], the Tmax came to 8 h.
Turning to `COc1cc2c(c3c1c(=O)c1cc4ccccc4nc1n3C)[C@@H](OC(C)=O)[C@@H](OC(=O)/C=C/c1ccccc1)C(C)(C)O2` (racemic), the IC50 was determined as 2100 nM in experiment [1] and 320 nM in [2]. In addition, the Activity in [3] was 73%. In addition, in [4], the result was Active.
The corresponding values for `COc1ccc(/C=C/C(=O)O[C@@H]2[C@H](OC(C)=O)c3c(cc(OC)c4c(=O)c5cc6ccccc6nc5n(C)c34)OC2(C)C)cc1` (racemic) are 2900 nM, 470 nM, 70% and “inactive”.
Consider `COc1cc2c(c3c1c(=O)c1cc4ccccc4nc1n3C)[C@@H](OC(C)=O)[C@@H](OC(=O)/C=C/c1ccc(C(F)(F)F)cc1)C(C)(C)O2` (racemic), for which the 50% inhibitory concentration (IC50) in experiment [1] was determined as 3800 nM; in experiment [2], 390 nM. For the same molecule, in [4], the result was Active. Further, in experiment [11], the Activity came to 73%.
In the case of `COc1cc2c(c3c1c(=O)c1cc4ccccc4nc1n3C)[C@H]1OC(=O)O[C@H]1C(C)(C)O2` (racemic), the IC50 in experiment [1] was 120 nM; in experiment [2], 41 nM. Moreover, the Activity in experiment [3] is on record as 76%. The outcome in [4] was Active.
For the molecule `COc1c2c(cc3c1c(=O)c1cc4ccccc4nc1n3C)OC(C)(C)[C@@H](OC(C)=O)[C@H]2OC(C)=O` (racemic), the concentration for half-maximal inhibition (IC50) in experiment [1] was 10300 nM; in experiment [2], 8800 nM. Besides, the outcome in [4] was inactive.
`COc1c2c(cc3c1c(=O)c1cc4ccccc4nc1n3C)OC(C)(C)[C@H]1OC(=O)O[C@@H]21` (racemic): the results for the IC50 in [1] and in experiment [2] were 20000 nM and 12000 nM, respectively. For the same molecule, the Activity in experiment [3] is given as 68%. In addition, the outcome in [4] was Active.
Consider `COc1cc2c(c3c1c(=O)c1cc4ccccc4cc1n3C)[C@@H](OC(C)=O)[C@@H](OC(C)=O)C(C)(C)O2` (racemic), for which, in experiment [2], the 50% inhibitory concentration (IC50) was determined as 100 nM. For the same molecule, the Activity in [3] worked out at 73%. Also, the result in experiment [4] was Active. In experiment [5], the T1/2 came out at 0.5 h. Also, in experiment [6], the Tmax came to 2 h.
With `COc1cc2c(c3c1c(=O)c1cc4ccccc4cc1n3C)C(OC(C)=O)C(OC(C)=O)C(C)(C)O2` (single isomer, unassigned; (+)), in [5], the T1/2 was 0.333 h.
Same read-out and setting: for `COc1cc2c(c3c1c(=O)c1cc4ccccc4cc1n3C)C(OC(C)=O)C(OC(C)=O)C(C)(C)O2` (single isomer, unassigned; (-)) the value was 0.333 h.
`COc1cc2c(c3c1c(=O)c1ccccc1n3C)C=CC(C)(C)O2` [ACRONINE] showed a concentration for half-maximal inhibition (IC50) in experiment [2] of 3700 nM.
